Sampled rows, rich in hits. Any-hit rate of the full collection: about 4.7%.
MC4R ag barr: agonists of human melanocortin 4 receptor (MC4R) beta-arrestin | P32245 | activation, % at 8.9 µM | AID 540308 | U2OS MC4R beta-arrestin complementation, luminescence; percent of melanotan II response, DMSO zero | 360,000 compounds, 0.98% hits;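 active means activation above a per-plate cutoff, the mean activation of sample wells on that plate plus 3 SD, cut at about 8% in these data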
m5-HT2A agonist: mouse HTR2A agonism via beta-arrestin recruitment; 360,000 compounds, 0.66% hits; activation, % at 7.6 µM; CHO-K1 mHTR2A beta-arrestin complementation, luminescence; percent of 30 µM serotonin response; P35363;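 active means activation above a run cutoff, the mean activation of all tested compounds plus 3 SD, cut at about 14% in these data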;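 further: 0% = plate median of compound wells and 100% = 30 µM serotonin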
Target sequence (P35363 whole entry, looked up): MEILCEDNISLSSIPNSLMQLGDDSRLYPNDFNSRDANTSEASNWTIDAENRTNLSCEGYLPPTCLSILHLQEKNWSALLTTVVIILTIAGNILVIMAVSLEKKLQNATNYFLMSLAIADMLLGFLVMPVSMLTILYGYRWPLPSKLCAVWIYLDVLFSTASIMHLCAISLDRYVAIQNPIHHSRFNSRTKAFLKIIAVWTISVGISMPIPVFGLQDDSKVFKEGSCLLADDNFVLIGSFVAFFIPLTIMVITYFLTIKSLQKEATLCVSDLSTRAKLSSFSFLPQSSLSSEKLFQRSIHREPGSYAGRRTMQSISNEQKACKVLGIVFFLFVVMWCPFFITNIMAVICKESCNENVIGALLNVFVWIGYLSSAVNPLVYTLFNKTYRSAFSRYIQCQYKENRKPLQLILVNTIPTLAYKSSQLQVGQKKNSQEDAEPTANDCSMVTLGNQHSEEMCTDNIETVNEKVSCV
GAA850 FXN act: increases GAA850 frataxin promoter reporter activity | HEK293 lucGAA850 FXN promoter luciferase reporter, 24 h; percent of 10 µM SAHA response | activation, % at 6 µM | 360,000 compounds, 0.56% hits;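 active means activation above the average of all compounds screened plus 3 SD, cutoff fixed separately per campaign, cut at about 7.5% in these data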;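 further: 0% = DMSO wells and 100% = 10 µM SAHA wells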
MC4R antagonist: antagonists of human melanocortin 4 receptor (MC4R). MC4R-expressing cells, MTII-stimulated cAMP, LANCE TR-FRET. inhibition, % at 6.5 µM. 360,000 compounds, 0.48% hits;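 active means inhibition above its plate's cutoff, the mean of tested wells on that plate plus 3 SD, cut at about 29% in these data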;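 further: 0% = Melanotan II alone and 100% = Melanotan II plus saturating MCL0020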
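system = U2OS cells with stable human MC4R expression | also added = Melanotan II challenge after compound preincubation | dosing = one concentration, 6.5 µM nominal | incubation = compound 30 min, challenge 1 h, detection 1 h | measured by = TR-FRET with Eu-cAMP and labeled anti-cAMP, 671 nm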
AHR activator: activators of human aryl hydrocarbon receptor; P35869; AHR-responsive luciferase reporter cells, luminescence; activation, % at 5 µM; 320,000 compounds, 2.5% hits; AID 2796; in the data active means activation above about 47%;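 further: 0% = vehicle wells and 100% = reference agonist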
AHR act confirm: human AHR activation, confirmation; activation, % at 9 µM; 2,300 compounds, 87% hits; shares compounds with AHR activator; human cells, AHR-responsive luciferase reporter, luminescence; in the data active means activation above about 49%;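 further: HepG2 hepatoma cells carrying a DRE-driven firefly luciferase reporter; 0% = vehicle wells and 100% = reference agonist wells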
PXR counter: counter-screen for AHR activators: human PXR activators; shares compounds with AHR activator; cell-based PXR reporter, luciferase luminescence; activation, % at 11.6 µM; 2,300 compounds, 88% hits; AID 434939; in the data active means activation above about 11%;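 further: human hepatoma DPX-2 cells expressing full-length human PXR; 0% = DMSO and 100% = reference agonist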
Starred values were filed as active, the others as inactive; · = no result given.

SMILES	MC4R ag barr	m5-HT2A agonist	GAA850 FXN act	MC4R antagonist	AHR activator	AHR act confirm	PXR counter
CCCc1c(C(=O)Nc2ccc(F)cc2F)cnn1-c1ccccc1	-2	-1	-1	-2	83*	91*	71*
c1ccc(-c2nc(NCc3ccco3)c3oc4ccccc4c3n2)cc1	-2	-2	4	16	88*	105*	35*
CCC(=O)Nc1cccc(-c2csc(-c3ccccc3)n2)c1	1	4	1	8	105*	85*	21*
Cc1ccc2nc(SCC(=O)c3ccc(Cl)s3)[nH]c2c1	1	-4	2	7	86*	45	46*
c1ccc(CN2CCC3CC2c2cc(N4CCCCC4)ccc23)cc1 (stereo not given)	3	10	-2	7	·	·	·
c1ccc(Nc2nc(-c3cccnc3)cs2)nc1	-1	-2	2	-4	166*	74*	41*
O=c1c2ccccc2nc(-c2ccco2)n1CCCn1ccnc1	0	-5	1	12	83*	103*	23*
Cc1c(-c2ccn[nH]2)cc(NC(=O)c2ccc(Cl)cc2)c(=O)n1N	-1	7	4	-6	86*	105*	·
COc1ccc(C/C(N)=N/OC(=O)c2ccc(Cl)cc2)cc1	2	-1	1	8	-2	·	·
O=C(Nc1ccc(N2CCOCC2)cc1)c1ccncc1	0	2	1	-1	8	·	·
CC1(c2nnnn2Cc2ccccc2)CCC(=O)N1CCOc1ccccc1 (stereo not given)	·	-6	·	·	·	·	·
CCCC(=O)Nc1nc(C)c(-c2csc(Nc3ccccc3OC)n2)s1	-3	2	0	-1	79*	101*	34*
Cc1ccc(/C=C(\NC(=O)c2ccccc2)C(=O)NC(Cc2ccccc2)C(=O)O)cc1 (stereo not given)	2	4	3	4	2	·	·
COC(=O)c1ccc(COc2cc(O)c3c(c2)OC(C)(C)CC3=O)cc1	-2	-4	1	0	-4	·	·
O=C1CSC(c2ccc(F)cc2)N1c1nc2ccccc2s1 (stereo not given)	2	4	4	3	149*	98*	63*
CCc1cccc(CC)c1NC(=O)CSc1nc2ccc(N3C(=O)C4C5C=CC(C5)C4C3=O)cc2s1 (stereo not given)	0	7	-2	15	126*	53*	69*
Nc1ncnc2c1ncn2[C@@H]1O[C@H](CCC(=O)NCc2ccccc2)[C@@H](O)[C@H]1O	·	-4	·	·	·	·	·
CCCCN(C(=O)C1CC(=O)N(c2ccc(CC)cc2)C1)c1c(N)n(CCC)c(=O)[nH]c1=O (stereo not given)	-3	7	0	10	·	·	·
CCOC(=O)C1=C(c2ccccc2)NC(=O)NC1c1ccc(OC)cc1 (stereo not given)	-2	6	0	19	2	·	·
Cn1cc(C(=O)N/N=C/c2cccc([N+](=O)[O-])c2)c2ccccc21	2	3	-2	9	99*	41	19*
O=C(CNC(=O)/C(=C\c1ccccc1)NC(=O)c1ccc(Br)cc1)OCc1ccccc1	0	-5	-4	14	3	·	·
O=C(CN1CCN(C(=O)c2c(F)cccc2F)CC1)Nc1ccccc1C(F)(F)F	-2	7	3	-3	0	·	·
O=C(CCCc1ccccc1)Nc1ccc2c(c1)OCCO2	1	-6	4	0	2	·	·
COc1ccc(Cl)cc1NC(=O)COC(=O)c1c(-c2ccccc2)noc1C	-1	5	0	12	6	·	·
CC(=O)c1ccc(N2C(=O)CC(N3CCN(S(=O)(=O)c4cc(C)ccc4C)CC3)C2=O)cc1 (stereo not given)	1	-2	1	-3	1	·	·
SMILES	MC4R ag barr	m5-HT2A agonist	GAA850 FXN act	MC4R antagonist	AHR activator	AHR act confirm	PXR counter
COc1ccc(NC(=O)CSc2nc3c(cc2C#N)CN(C)CC3)cc1	-2	-2	1	7	10	·	·
C/C(=N\NC(=O)c1cccc2ccccc12)c1cccs1	-2	-7	6	-6	7	·	·
Cc1cccc(C)c1OCCN1CCCC1	0	6	0	7	95*	3	11*
COc1ccc([C@H]2C[C@@H](O)[C@H](n3cc(-c4ccc(F)cc4)nn3)CN2C(=O)C2CCCCC2)cc1	1	1	-1	0	·	·	·
CCN(C(=O)COC(=O)c1cccs1)c1c(N)n(Cc2ccccc2)c(=O)[nH]c1=O	-1	2	4	1	1	·	·
COc1cccc(C#Cc2c(C=O)n(C)c3ccccc23)c1	2	5	-2	14	110*	130*	43*
O=C(NC1C2CC3CC(C2)CC1C3)c1ccc(Br)o1 (stereo not given)	-1	1	0	4	31	·	·
Cc1nc2ccccn2c1C(=O)Nc1ccc(Cl)cc1	1	1	2	14	91*	152*	16*
CCc1ccc(C(=O)Nc2ccc(OC)c(S(=O)(=O)N3CCOCC3)c2)cc1	-1	-4	-1	8	10	·	·
Cc1nc(-c2ccccc2)[nH]c(=O)c1Oc1ccc(Cl)cc1Cl	2	-3	-1	10	-3	·	·
CCCCCCN1CCN(C2CN(Cc3ccc(F)cc3)S(=O)(=O)C2)CC1 (stereo not given)	·	1	·	·	·	·	·
N#C/C(=C1/CCCCCN1)c1nc2ccccc2[nH]1	-1	3	4	-3	115*	144*	48*
Cc1cn2c(N)c(/C=C3\C=Nc4ccccc43)c(=O)nc2s1	3	4	3	-8	111*	116*	20*
CCn1cnc2cc(NCc3ccc(Cl)cc3)ccc21	0	-7	3	8	99*	98*	32*
COCCCNCCCCOc1ccc(OCc2ccccc2)cc1	-1	-4	4	1	4	·	·
CC(=O)Nc1cc(-c2ccc(Cl)cc2)[nH]n1	-3	-3	3	1	95*	160*	·
COc1ccc(OC)c(-n2c(SCC(=O)NCC3CCCO3)nc3ccccc3c2=O)c1 (stereo not given)	-1	-4	1	5	-1	·	·
O=C(O)c1ccc(NS(=O)(=O)c2cccc3cccnc23)cc1	0	5	1	10	-1	·	·
O=C(N/N=C\c1ccccc1)c1ccccc1-n1cccc1	1	1	3	-2	92*	111*	38*
O=C(CC1CC1)Nc1ccc2c(c1)[C@H]1C[C@H](CC(=O)N3CCc4ccccc4C3)O[C@@H](CO)[C@H]1O2	1	-5	0	7	·	·	·
OCCOCCn1c(CCNc2nc(-c3ccc(F)cc3)cs2)nc2cc(C(F)(F)F)ccc21	1	2	0	9	91*	50*	27*
Cc1c(-c2ccccc2)c(-c2ccc(OCCN(C)C)cc2)n2ccccc12	2	5	-1	5	·	·	·
Cc1cc(C)c2nc(SCC(=O)N3CC(=O)Nc4ccccc43)c(C#N)cc2c1	-1	0	2	5	92*	76*	77*
CC1=NOC(=O)/C1=C\c1ccc(-c2cccc(Cl)c2)o1	-4	-3	0	7	6	·	·
COC(=O)[C@@]1(Sc2ccc(C)cc2)CC(=O)N[C@@H]1c1ccc(Br)cc1	·	3	·	·	·	·	·

Source: PubChem BioAssay (The Scripps Research Institute Molecular Screening Center)
